Sampled rows, rich in hits. Any-hit rate of the full collection: about 2.6%.
SENP1 inh = SENP1 (human) catalytic domain inhibition; Q9P0U3; actives 0.21% (n = 360,000); recombinant SENP1 catalytic domain, CyPet-SUMO1-YPet FRET cleavage; AID 624204; inhibition, % at 10 µM;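 active means inhibition at least 30% at 10 µM, raw YFP signal under a set limit, fluorescence ratio 0.5 to 1.5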;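 further: 0% = enzyme with DMSO and 100% = no enzyme wells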
Target sequence (Q9P0U3 419-644 limits assumed): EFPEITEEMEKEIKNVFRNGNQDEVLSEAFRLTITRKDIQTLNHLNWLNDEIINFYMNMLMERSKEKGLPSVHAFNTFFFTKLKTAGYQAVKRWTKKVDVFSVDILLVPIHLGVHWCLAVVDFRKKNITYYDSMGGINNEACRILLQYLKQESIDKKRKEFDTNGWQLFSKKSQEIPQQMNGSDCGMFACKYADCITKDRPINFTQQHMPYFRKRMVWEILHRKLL
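System: Recombinant human SENP1 catalytic domain, His6-tagged | Incubation: Enzyme reaction for 50 min at room temperature, dark | Medium: Tris pH 8 with BME, BSA, NP40 and catalase | Also added: 25 nM SUMO1 FRET substrate | Compound: 10 µM single point, 0.5% DMSO | Measured by: FRET fluorescence in CFP and YFP emission channels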
SENP7 block = blocks the human protease SENP7; inhibition, % at 5 µM; Q9BQF6; actives 1.5% (n = 330,000); recombinant SENP7, Z-RLRGG-aminoluciferin luminescence, 40 min;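 active means inhibition above about 50% at the single test dose, limit read from the data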;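 further: plate controls were DMSO with enzyme for no effect and no enzyme buffer wells for full effect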
SENP8 block-1 = SENP8 protease inhibition; purified SENP8, Z-RLRGG-aminoluciferin cleavage, luminescence; inhibition, % at 10 µM; Q96LD8; actives 1.2% (n = 330,000); in the data active means inhibition above about 50%
SENP8 block-2 = inhibitors of human SENP8 protease. Q96LD8. AID 602440. recombinant SENP8, Nedd8 substrate fluorescence. inhibition, % at 20 µM. actives 0.64% (n = 360,000); in the data active means inhibition mostly above about 40%, no sharp cut-off; inactive means mostly below about 27%
SENP6 block = blocks the human protease SENP6 | actives 1.8% (n = 330,000) | AID 2599 | inhibition, % at 10 µM | Q9GZR1 | Recombinant SENP6 catalytic domain, aminoluciferin luminescence;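 active means inhibition above about 50% at the single tested dose, limit read from the data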;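 further: plate controls were DMSO wells with enzyme for no effect and DMSO wells lacking enzyme for full effect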
Platelet DG rel = platelet dense granule release activity; inhibition, %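 (compounds screened at 7.5 µM in platelet-rich plasma)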; human platelet-rich plasma, SFLLRN dense granule ATP release, luminescence; actives 0.22% (n = 300,000); AID 1663;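 active means mean replicate score, as percent of positive control, at or above 50; inconclusive means mean below 50 but at least one replicate at or above 50; inactive means mean and every replicate below 50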
SENP8 confirm = human SENP8 inhibition, confirmed | shares compounds with SENP7 block | Recombinant SENP8, Z-RLRGG-aminoluciferin luminescence, 60 min | inhibition, % at 12.5 µM | actives 40% (n = 6,200);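 active means mean inhibition across replicates above about 50%, limit read from the data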
SENP6 confirm = confirmation of human SENP6 protease inhibitors; recombinant SENP6, Z-RLRGG-aminoluciferin luminescence; shares compounds with SENP7 block; AID 488915; actives 58% (n = 6,200); inhibition, % at 12.5 µM
SENP7 confirm = human SENP7 inhibition, confirmed; shares compounds with SENP7 block; recombinant SENP7, Z-RLRGG-aminoluciferin luminescence, 40 min; inhibition, % at 12.5 µM; actives 69% (n = 6,200); AID 488917
Casp3 SENP sel = selectivity test for SENP inhibitors: human caspase-3 inhibition | shares compounds with SENP7 block | purified caspase-3, Z-DEVD-aminoluciferin luminescence, 60 min | inhibition, % at 12.5 µM | actives 60% (n = 6,200);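 active means mean inhibition above about 50%, limit read from the data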;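 further: plate controls were enzyme with DMSO for no effect and wells without caspase-3 for full effect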
Target sequence (P42574 28-227 limits assumed): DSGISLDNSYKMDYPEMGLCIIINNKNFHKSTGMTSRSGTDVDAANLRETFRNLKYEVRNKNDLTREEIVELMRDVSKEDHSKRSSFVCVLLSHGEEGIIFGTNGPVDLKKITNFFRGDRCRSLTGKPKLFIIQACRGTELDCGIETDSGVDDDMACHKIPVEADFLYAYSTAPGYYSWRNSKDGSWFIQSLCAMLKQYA
Luc interf = interferes with luciferase luminescence in SENP counter-screen; Pre-incubated SENP8/Z-RLRGG-aminoluciferin, luciferase luminescence interference; shares compounds with SENP7 block; inhibition, % at 12.5 µM; actives 39% (n = 6,200);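 active means mean inhibition above about 50% when retested at one dose, limit read from the data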;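 further: plate controls were DMSO wells with completed reaction for no effect and substrate without enzyme for full effect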
* hit, by the source's call; ? = inconclusive; / = no result shown.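 How the source made its calls, unless noted: active means mean inhibition above about 50% in the one-dose retest (limit read from the data); inactive means the rest.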

SMILES	SENP1 inh	SENP7 block	SENP8 block-1	SENP8 block-2	SENP6 block	Platelet DG rel	SENP8 confirm	SENP6 confirm	SENP7 confirm	Casp3 SENP sel	Luc interf
CC(C)(C)OC(=O)N1CCC(c2c(C(=O)NCC3CCN(C4CCCC4)C3)cnn2-c2ccc(F)cc2)CC1 (stereo not given)	-6	56*	-11	22	-15	5	-15	-10	-10	-3	-12
Cn1cc(Cl)c(C(=O)OCC(=O)Nc2cccc(Cl)c2)n1	-1	-12	-9	4	51*	0	-1	7	4	5	0
CC(=O)NC(c1ccccc1)c1cc(Cl)c2cccnc2c1O (stereo not given)	0	11	-11	16	-4	14	/	/	/	/	/
O=C(Nc1nc2ccccc2[nH]1)Nc1ccccc1F	-2	40	39	15	60*	12	14	54*	38	31	5
CCOC(=O)Cc1c[nH]c(=S)[nH]c1=O	2	6	5	15	11	-8	/	/	/	/	/
Cc1ccc(-c2nc3cc(NC(=O)C(C)C)ccc3o2)cc1C	0	98*	92*	-280	95*	-4	5	23	12	77*	3
Nc1c(-c2cccs2)cnc2c(-c3ccc(F)cc3)cnn12	-2	69*	28	-284	50*	-4	8	34	48	42	9
CCc1ccc2nc(SCC(=O)N3CCCCC3)c(C#N)cc2c1	-2	-2	-7	-24	-19	-1	/	/	/	/	/
CN(Cc1ccccc1)C(=O)CCS(=O)(=O)c1ccc2c(c1)n(C)c(=O)c(=O)n2C	-2	-12	-15	-59	1	-7	/	/	/	/	/
COc1ccc(C(=O)Nc2nccs2)cc1OC	-4	2	3	-16	2	-10	/	/	/	/	/
CCc1ccc(CNn2cnnc2SCC(=O)NC(C)(C)C)cc1	3	-7	-6	5	-15	-1	/	/	/	/	/
O=C(Nc1cccnc1)c1cc(-c2ccccc2)on1	2	69*	48	9	75*	-5	36	49	86*	75*	32
CCc1ccc(OC(=O)/C=C/c2ccco2)cc1	0	81*	69*	4	89*	3	7	77*	94*	50*	18
Nc1nc(CN2CCc3ccccc3C2)nc(Nc2ccccc2)n1	-6	12	9	25	4	-1	/	/	/	/	/
COc1ccccc1C(=O)CSc1nccn1C	-1	1	-4	7	-10	1	/	/	/	/	/
Cc1ccc(C)c(N2CC(O)(c3cccs3)[N+]3=C2CCCC3)c1 (stereo not given)	2	1	8	27	-8	8	/	/	/	/	/
CCn1nc(C(=O)Nc2ccccc2N2CCCC2)c2ccccc2c1=O	3	-8	3	5	-1	/	/	/	/	/	/
Cc1cc(NC(=O)COC(=O)COc2ccc3c4c(c(=O)oc3c2)CCC4)no1	0	-3	2	-140	2	0	/	/	/	/	/
CC(=O)N(C)c1ccc(NC(=O)Nc2ccccc2C)cc1	1	58*	33	16	63*	14	40	41	79*	83*	63*
Nc1nc(N)c(N=Nc2ccccc2)c(=O)[nH]1	-11	/	/	16	/	/	/	/	/	/	/
COc1ccc(Cl)cc1NC(=O)c1cc(-c2cc(C)ccc2O)n[nH]1	2	-10	-9	13	-1	-1	/	/	/	/	/
CC(=O)Nc1cc2c(cc1[N+](=O)[O-])-c1ccccc1C2=NO	19	/	/	17	/	/	/	/	/	/	/
Cc1cc(C(F)(F)F)c(C#N)c(=O)[nH]1	-2	7	0	-492	-10	/	/	/	/	/	/
CN1CCN(c2cc(N3CCN(C(=O)c4ccco4)CC3)c3c4c(onc24)-c2ccccc2C3=O)CC1	49*	21	38	65*	55*	9	4	18	12	16	12
COc1cccc(CSc2nc3ccccc3[nH]2)c1	2	81*	77*	5	64*	5	0	79*	95*	80*	82*
SMILES	SENP1 inh	SENP7 block	SENP8 block-1	SENP8 block-2	SENP6 block	Platelet DG rel	SENP8 confirm	SENP6 confirm	SENP7 confirm	Casp3 SENP sel	Luc interf
Cc1cc(C)nc(SCC(=O)Nc2ccc(S(=O)(=O)Nc3ncccn3)cc2)n1	1	10	3	10	-13	-8	/	/	/	/	/
O=C1c2ccccc2C(=O)C1c1ccnc2ccccc12	-3	99*	85*	28	79*	7	84*	89*	100*	94*	21
COc1ccc(OCCCC(=O)OC(C)C(=O)Nc2ccc(NC(C)=O)cc2)cc1 (stereo not given)	0	-9	-10	9	8	57*	/	/	/	/	/
O=C(O)c1cc(Cl)ccc1OS(=O)(=O)c1ccc(Cl)s1	-2	4	-9	0	22	/	/	/	/	/	/
COC(=O)c1ccc(NC(=O)Nc2ccc(F)cc2)cc1	1	49	46	6	68*	24	42	42	80*	48	62*
O=C(NCc1ccncc1)c1nc(-c2cccs2)no1	0	-8	-14	9	2	0	/	/	/	/	/
O=C1CC(N2CCC(Cc3ccccc3)CC2)C(=O)N1CCc1ccccc1 (stereo not given)	1	6	-7	-2	-10	-7	/	/	/	/	/
NC(=O)c1ccccc1NC(=O)c1ccc2ccccc2c1	1	90*	79*	0	96*	7	51*	82*	98*	81*	59*
O=C1CCCc2nc(N3CCc4ccccc43)ncc21	-8	89*	78*	-237	91*	-13	12	24	35	26	30
Cc1ccc(-c2nnc(-c3ccccc3Br)o2)cc1	1	83*	86*	13	90*	-4	7	88*	98*	74*	76*
COc1cc(C)c(NC(=S)NCCCN2CCOCC2)cc1OC	2	5	3	9	-1	30	/	/	/	/	/
CC(=O)NCc1ccc(-c2nc3ccccc3s2)cc1	-9	72*	64*	-100	80*	26	1	59*	87*	77*	30
O=C(N/N=C/c1ccc([N+](=O)[O-])s1)c1ccncc1	-2	21	12	34	58*	3	7	44	10	6	-3

Screening results: PubChem BioAssay, several laboratories
